The results in this text go back to ChEMBL document CHEMBL3621052, “Small cyclic agonists of iron regulatory hormone hepcidin” (Bioorg Med Chem Lett, 2015).

The experiment deals with T1, Ferroportin (Homo sapiens, UniProt Q9NP59).
T1 sequence (Q9NP59 whole entry): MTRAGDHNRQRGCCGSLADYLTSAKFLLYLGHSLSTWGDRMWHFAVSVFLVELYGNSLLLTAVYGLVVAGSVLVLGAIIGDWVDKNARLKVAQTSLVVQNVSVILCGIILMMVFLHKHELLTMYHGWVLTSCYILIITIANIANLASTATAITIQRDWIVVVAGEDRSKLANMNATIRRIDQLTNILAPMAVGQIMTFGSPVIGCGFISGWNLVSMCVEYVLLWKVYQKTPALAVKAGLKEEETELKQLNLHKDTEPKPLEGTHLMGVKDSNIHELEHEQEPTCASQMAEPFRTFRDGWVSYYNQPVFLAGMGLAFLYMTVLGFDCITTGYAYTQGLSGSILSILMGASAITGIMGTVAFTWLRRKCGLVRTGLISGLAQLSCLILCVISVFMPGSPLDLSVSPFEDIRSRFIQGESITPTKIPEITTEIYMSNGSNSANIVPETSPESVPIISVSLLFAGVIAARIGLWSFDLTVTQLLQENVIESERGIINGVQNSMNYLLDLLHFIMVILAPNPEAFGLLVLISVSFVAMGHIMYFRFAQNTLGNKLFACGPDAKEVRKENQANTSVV
As to the kind of experiment: Agonist activity at GFP-fused human FPN transfected in HEK293 cells assessed as protein degradation after 24 hrs by flow cytometric analysis. It counts as cell-based. Put shortly:
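HEK293:TREX-Fpn-GFP cells (human ferroportin-GFP, doxycycline-inducible) plated on poly-D-lysine with 20 μM FAC, induced with 500 ng/mL doxycycline for 24 h, washed, then peptide-treated 24 h. Green fluorescence read by flow cytometry at 1 × 10^6 cells/mL, gated against uninduced cells. Activity expressed as fraction of hep25: 1 − [(Fx − Fhep25)/(Funtreated − Fhep25)]. 3–6 independent repeats.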

Each structure is given as a SMILES string. Starred links: 1 amine or outer side, 2 acyl side, 3 side chain; linkers in the order of their positions; H or OH if unused. Positions of bridges follow the written chain, without caps; N, C: chain ends. Non-standard residues stand in square brackets, D forms with d. Residues, ends and D or L forms follow the SMILES beside them. ξ: configuration not given here. *: point of attachment. CH2CONHCH2CH2NHCOCH2 = O=C(C[*:1])NCCNC(=O)C[*:2]; Propanoyl(3,3-Ph2) = O=C(CC(c1ccccc1)c1ccccc1)*; Pyridine(2,6-diCH2) = c1cc(C[*:1])nc(C[*:2])c1; X2 = O=C(CC(c1ccccc1)(c1ccccc1)c1ccccc1)*; dDip = N[C@@H](C(=O)O)C(c1ccccc1)c1ccccc1; X5 = c1cc(Cc2cccc(C[*:2])c2)cc(C[*:1])c1; Dip = N[C@H](C(=O)O)C(c1ccccc1)c1ccccc1; X7 = c1cc(Oc2ccc(C[*:2])cc2)ccc1C[*:1]; TBMB = c1c(C[*:1])cc(C[*:3])cc1C[*:2]; mXylylene = c1cc(C[*:1])cc(C[*:2])c1; oXylylene = c1ccc(C[*:2])c(C[*:1])c1; NH(CH2CH2O)2CH2CH2NH2 = NCCOCCOCCN*; X6 = c1cc(C[*:1])c2c(C[*:2])cccc2c1; pXylylene = c1cc(C[*:2])ccc1C[*:1]; Palmitoyl = CCCCCCCCCCCCCCCC(=O)*; X4 = c1cc(CSCCN[*:2])cc(C[*:1])c1; X3 = O=S(=O)(CC[*:1])CC[*:2]; ξF = NC(Cc1ccccc1)C(=O)O; Mpa = O=C(O)CCS

As for `CC(=O)N[C@H]1CSCc2cccc(c2)Cc2cccc(c2)CSC[C@@H](C(N)=O)NC(=O)[C@H](Cc2ccccc2)NC(=O)[C@H](CCCNC(=N)N)NC(=O)[C@H](CS)NC(=O)[C@H](CCCNC(=N)N)NC(=O)[C@@H]2CCCN2C(=O)[C@H](Cc2ccccc2)NC1=O` (Ac-CFPRCRFC-NH2; linker 1-8 via X5), the EC50 worked out at 517 nM.

Consider `CC(=O)N[C@H]1CSCCS(=O)(=O)CCSC[C@@H](C(N)=O)NC(=O)[C@H](Cc2ccccc2)NC(=O)[C@H](CCCNC(=N)N)NC(=O)[C@H](CS)NC(=O)[C@H](CCCNC(=N)N)NC(=O)[C@@H]2CCCN2C(=O)[C@H](Cc2ccccc2)NC1=O` (Ac-CFPRCRFC-NH2; linker 1-8 via X3), for which the concentration giving a half-maximal response (EC50) is above 600 nM. In the case of `CCCCCCCCCCCCCCCC(=O)N[C@H](C(=O)N[C@H]1CSCc2cccc(c2)CSCCNC(=O)[C@H](Cc2ccccc2)NC(=O)[C@H](CCCNC(=N)N)NC(=O)[C@H](CS)NC(=O)[C@H](CCCNC(=N)N)NC1=O)C(c1ccccc1)c1ccccc1` (Palmitoyl-[Dip]CRCRF; linker 2-C via X4), the concentration for a half-maximal effect (EC50) was above 600 nM. The figure for `C[C@@H](O)[C@H](NC(=O)CNCC(=O)O)C(=O)N[C@H]1CSCc2cccc(c2)CSC[C@@H](C(N)=O)NC(=O)[C@H](Cc2ccccc2)NC(=O)[C@H](CCCNC(=N)N)NC(=O)[C@H](CS)NC(=O)[C@H](CCCNC(=N)N)NC(=O)[C@@H]2CCCN2C(=O)[C@H](Cc2ccccc2)NC1=O` is 532 nM; for `CCCCCCCCCCCCCCCC(=O)N[C@H]1CSCc2cccc(c2)CSC[C@@H](C(N)=O)NC(=O)[C@H](Cc2ccccc2)NC(=O)[C@H](CCCNC(=N)N)NC(=O)[C@H](CS)NC(=O)[C@H](CCCNC(=N)N)NC(=O)[C@@H]2CCCN2C(=O)[C@H](C(c2ccccc2)c2ccccc2)NC1=O` (Palmitoyl-C[Dip]PRCRFC-NH2; linker 1-8 via mXylylene) it is above 600 nM; for `N=C(N)NCCC[C@@H]1NC(=O)[C@H](CS)NC(=O)[C@H](CCCNC(=N)N)NC(=O)[C@@H]2CCCN2C(=O)[C@H](C(c2ccccc2)c2ccccc2)NC(=O)CCSCc2cccc(c2)CSC[C@@H](C(=O)NCCOCCOCCN)NC(=O)[C@H](Cc2ccccc2)NC1=O` ([Mpa][Dip]PRCRFC-{NH(CH2CH2O)2CH2CH2NH2}; linker 1-8 via mXylylene) it is 92.3 nM. As to `CC(=O)N[C@H]1CSCC(=O)NCCNC(=O)CSC[C@@H](C(N)=O)NC(=O)[C@H](Cc2ccccc2)NC(=O)[C@H](CCCNC(=N)N)NC(=O)[C@H](CS)NC(=O)[C@H](CCCNC(=N)N)NC(=O)[C@@H]2CCCN2C(=O)[C@H](Cc2ccccc2)NC1=O` (Ac-CFPRCRFC-NH2; linker 1-8 via CH2CONHCH2CH2NHCOCH2), the EC50 was above 600 nM. As for `CC(=O)N[C@H]1CSCc2ccc(cc2)Oc2ccc(cc2)CSC[C@@H](C(N)=O)NC(=O)[C@H](Cc2ccccc2)NC(=O)[C@H](CCCNC(=N)N)NC(=O)[C@H](CS)NC(=O)[C@H](CCCNC(=N)N)NC(=O)[C@@H]2CCCN2C(=O)[C@H](Cc2ccccc2)NC1=O` (Ac-CFPRCRFC-NH2; linker 1-8 via X7), the 50% effective concentration (EC50) worked out at 477 nM. On to `CC(=O)N[C@H]1CSCc2cccc3cccc(c23)CSC[C@@H](C(N)=O)NC(=O)[C@H](Cc2ccccc2)NC(=O)[C@H](CCCNC(=N)N)NC(=O)[C@H](CS)NC(=O)[C@H](CCCNC(=N)N)NC(=O)[C@@H]2CCCN2C(=O)[C@H](Cc2ccccc2)NC1=O` (Ac-CFPRCRFC-NH2; linker 1-8 via X6), for which the EC50 was above 600 nM. Consider `CC(=O)N[C@H]1CSCc2cccc(n2)CSC[C@@H](C(N)=O)NC(=O)[C@H](Cc2ccccc2)NC(=O)[C@H](CCCNC(=N)N)NC(=O)[C@H](CS)NC(=O)[C@H](CCCNC(=N)N)NC(=O)[C@@H]2CCCN2C(=O)[C@H](Cc2ccccc2)NC1=O` (Ac-CFPRCRFC-NH2; linker 1-8 via Pyridine(2,6-diCH2)), for which the concentration for a half-maximal effect (EC50) was above 600 nM. With `CC(=O)N[C@H]1CSCc2cccc(c2)CSC[C@@H](C(N)=O)NC(=O)[C@H](Cc2ccccc2)NC(=O)[C@H](CCCNC(=N)N)NC(=O)[C@H](CS)NC(=O)[C@H](CCCNC(=N)N)NC(=O)[C@@H]2CCCN2C(=O)[C@H](C(c2ccccc2)c2ccccc2)NC1=O` (Ac-C[Dip]PRCRFC-NH2; linker 1-8 via mXylylene), the EC50 was 54.3 nM. As for `CC(=O)N[C@H]1CSCc2ccccc2CSC[C@@H](C(N)=O)NC(=O)[C@H](Cc2ccccc2)NC(=O)[C@H](CCCNC(=N)N)NC(=O)[C@H](CS)NC(=O)[C@H](CCCNC(=N)N)NC(=O)[C@@H]2CCCN2C(=O)[C@H](Cc2ccccc2)NC1=O` (Ac-CFPRCRFC-NH2; linker 1-8 via oXylylene), the figure is 599 nM; as for `CC(=O)N[C@H]1CSCc2ccc(cc2)CSC[C@@H](C(N)=O)NC(=O)[C@H](Cc2ccccc2)NC(=O)[C@H](CCCNC(=N)N)NC(=O)[C@H](CS)NC(=O)[C@H](CCCNC(=N)N)NC(=O)[C@@H]2CCCN2C(=O)[C@H](Cc2ccccc2)NC1=O` (Ac-CFPRCRFC-NH2; linker 1-8 via pXylylene), 586 nM; as for `N=C(N)NCCC[C@@H]1NC(=O)[C@H](CS)NC(=O)[C@H](CCCNC(=N)N)NC(=O)[C@H](NC(=O)CC(c2ccccc2)c2ccccc2)CSCc2cccc(c2)CSCCNC(=O)[C@H](Cc2ccccc2)NC1=O`, 269 nM. For `CC(=O)N[C@H]1CSCc2cc3cc(c2)CSC[C@H](NC(=O)C(Cc2ccccc2)NC(=O)[C@H](CCCNC(=N)N)NC(=O)[C@H](CS)NC(=O)[C@H](CCCNC(=N)N)NC(=O)[C@@H]2CCCN2C(=O)[C@H](Cc2ccccc2)NC1=O)C(=O)N[C@@H](Cc1ccccc1)C(=O)N1CCC[C@H]1C(=O)N[C@@H](CCCNC(=N)N)C(=O)N[C@@H](CS)C(=O)N[C@@H](CCCNC(=N)N)C(=O)N[C@@H](Cc1ccccc1)C(=O)N[C@H](C(N)=O)CSC3` (some centres not stated) (Ac-CFPRCR[ξF]CFPRCRFC-NH2; linker 1-8-15 via TBMB), the EC50 is above 600 nM. Take `CC(=O)N[C@H]1CSCc2cccc(c2)CSC[C@@H](C(N)=O)NC(=O)[C@H](Cc2ccccc2)NC(=O)[C@H](CCCNC(=N)N)NC(=O)[C@H](CS)NC(=O)[C@H](CCCNC(=N)N)NC(=O)[C@@H]2CCCN2C(=O)[C@H](Cc2ccccc2)NC1=O` (Ac-CFPRCRFC-NH2; linker 1-8 via mXylylene): the EC50 was found to be 272 nM. Consider `C[C@@H](O)[C@H](NC(=O)CNCC(=O)O)C(=O)N[C@H]1CSCc2cccc(c2)CSC[C@@H](C(N)=O)NC(=O)[C@H](Cc2ccccc2)NC(=O)[C@H](CCCNC(=N)N)NC(=O)[C@H](CS)NC(=O)[C@H](CCCNC(=N)N)NC(=O)[C@@H]2CCCN2C(=O)[C@H](C(c2ccccc2)c2ccccc2)NC1=O`, for which the EC50 is 75.1 nM. Regarding `CCCCCCCCCCCCCCCC(=O)N[C@H]1CSCc2cccc(c2)CSCCNC(=O)[C@H](Cc2ccccc2)NC(=O)[C@H](CCCNC(=N)N)NC(=O)[C@H](CS)NC(=O)[C@H](CCCNC(=N)N)NC(=O)[C@@H]2CCCN2C(=O)[C@H](C(c2ccccc2)c2ccccc2)NC1=O` (Palmitoyl-C[Dip]PRCRF; linker 1-C via X4), the EC50 was 369 nM. As for `CC(=O)N[C@H]1CSCc2cccc(c2)CSC[C@@H](C(=O)NCCOCCOCCN)NC(=O)[C@H](Cc2ccccc2)NC(=O)[C@H](CCCNC(=N)N)NC(=O)[C@H](CS)NC(=O)[C@H](CCCNC(=N)N)NC(=O)[C@@H]2CCCN2C(=O)[C@H](C(c2ccccc2)c2ccccc2)NC1=O` (Ac-C[Dip]PRCRFC-{NH(CH2CH2O)2CH2CH2NH2}; linker 1-8 via mXylylene), the EC50 was 165 nM.

As for `CCCCCCCCCCCCCCCC(=O)N[C@@H](C(=O)N[C@H]1CSCc2cccc(c2)CSCCNC(=O)[C@H](Cc2ccccc2)NC(=O)[C@H](CCCNC(=N)N)NC(=O)[C@H](CS)NC(=O)[C@H](CCCNC(=N)N)NC1=O)C(c1ccccc1)c1ccccc1` (Palmitoyl-[dDip]CRCRF; linker 2-C via X4), the EC50 was 458 nM. Turning to `N=C(N)NCCC[C@@H]1NC(=O)[C@H](CS)NC(=O)[C@H](CCCNC(=N)N)NC(=O)[C@H](NC(=O)CC(c2ccccc2)c2ccccc2)CSCc2cccc(c2)CSC[C@@H](C(N)=O)NC(=O)[C@H](Cc2ccccc2)NC1=O` ({Propanoyl(3,3-Ph2)}-[dC]RCRFC-NH2; linker 1-6 via mXylylene), the EC50 came to 335 nM. On to `N=C(N)NCCC[C@@H]1NC(=O)[C@@H](NC(=O)CC(c2ccccc2)(c2ccccc2)c2ccccc2)CSCc2cccc(c2)CSC[C@@H](C(N)=O)NC(=O)[C@H](Cc2ccccc2)NC(=O)[C@H](CCCNC(=N)N)NC(=O)[C@H](CS)NC1=O` (X2-CRCRFC-NH2; linker 1-6 via mXylylene), for which the EC50 amounted to 113 nM.
